From ChEMBL document CHEMBL1124344, “5-Piperazinylalkyl-2(3H)-oxazolones with neuroleptic activity” (J Med Chem, 1989)

How the values were obtained:
[1] = Lethal dose in mice (LD50) following i.p. dosing; type: toxicity, organism-based; conditions: mouse, in vivo, ip
Summary of the method: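 Acute toxicity tested in mice by the intraperitoneal route. LD50 is the dose killing 50% of treated mice, computed by Finney probit analysis; values are approximate.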

[2] = system: Mus musculus; assay: Inhibition of spontaneous motor activity in mice, by administering perorally; type: functional; conditions: po
Summary of the method: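 Mice in groups of five were dosed orally with gum arabic suspensions at 10 mL/kg after an overnight fast, with a vehicle control group. Locomotion was counted for 10 min in a photocell activity cage, in at least two groups per dose. ED50, by probit analysis, is the dose giving 50% inhibition against controls.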

[3] = system: Rattus norvegicus; assay: Antagonistic activity against apomorphine-induced stereotypy in rats, by administering perorally at a dose of 50 mg/kg; type: functional; conditions: route oral
Summary of the method: (§1)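 Male rats fasted overnight and given oral doses in arabic gum suspension (10 mL/kg) 1 h, or 1 and 5 h, before challenge. Apomorphine 3 mg/kg iv, with stereotypy observed 20 min later. ED50 is the dose inhibiting stereotypy in 50% of rats, per Janssen's method. Parenthetical entries give the maximal dose and percent activity.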

[4] = system: Rattus norvegicus; assay: Activity to evoke catalepsy in rats, by administering perorally at a dose of 50 mg/kg; type: functional; conditions: route oral
Summary of the method: (§2)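 Rats fasted overnight and given oral doses in arabic gum suspension (10 mL/kg), 1 h before screening or 1 and 5 h before profile testing. Forelegs placed on a horizontal bar 7 cm high, three times at 5-min intervals. Immobility of at least 15 s counts as catalepsy. ED50 is the dose giving catalepsy in 50% of rats, by probit analysis. Parenthetical entries give the maximal dose and percent activity.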

[5] = system: Mus musculus; assay: Inhibition of amphetamine-induced hypermobility in mice following p.o. administration.; type: functional; conditions: po
Summary of the method: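 Compounds were given orally to male mice (gum arabic suspension, 10 mL/kg, fasted) in groups of five. Amphetamine 4 mg/kg ip followed 30 min later. After another 10 min, motility was recorded for 15 min with a photocell actophotometer. ED50, by probit analysis, is the dose giving 50% reduction against controls.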

[6] = system: Rattus norvegicus; assay: Antagonistic activity against apomorphine-induced stereotypy in rats, by administering perorally at a dose of 150 mg/kg; type: functional; conditions: route oral; summary of the method: as §1
[7] = system: Rattus norvegicus; assay: Activity to evoke catalepsy in rats, by administering perorally at a dose of 150 mg/kg; type: functional; conditions: route oral; summary of the method: as §2
[8] = system: Rattus norvegicus; assay: Antagonistic activity against apomorphine-induced stereotypy in rats, by administering perorally at a dose of 20 mg/kg; type: functional; conditions: route oral; summary of the method: as §1
[9] = system: Mus musculus; assay: Antagonistic activity against amphetamine-induced Hypermobility in mice, by administering perorally at a dose of 20 mg/kg; type: functional; conditions: route oral
Summary of the method: (§3)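 Male mice in groups of five, fasted overnight, given oral drug in arabic gum suspension (10 mL/kg) 1 or 5 h ahead. Amphetamine 4 mg/kg ip given 30 min after drug. Ten minutes later locomotion is recorded for 15 min in a photocell actophotometer. ED50 is 50% reduction versus control hypermotility, by probit analysis. Parenthetical entries give the maximal dose and percent activity.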

[10] = system: Rattus norvegicus; assay: Activity to evoke catalepsy in rats, by administering perorally at a dose of 20 mg/kg; type: functional; conditions: route oral, read-out: Inhibition; summary of the method: as §2
[11] = system: Mus musculus; assay: Inhibition of spontaneous motor activity in mice, by administering perorally at a dose of 20 mg/kg; type: functional; conditions: route oral
Summary of the method: (§4)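 Mice fasted overnight, then dosed orally with compound (weighed as base) suspended in arabic gum, 10 mL/kg, with vehicle controls; 1 h pretreatment for screening tests, 1 or 5 h for others. Groups of five; locomotor activity counted 10 min in photocell activity cage, at least two groups per dose. ED50 = dose giving 50% inhibition versus controls, by probit analysis.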

[12] = system: Rattus norvegicus; assay: Antagonistic activity against apomorphine-induced stereotypy in rats, by administering perorally; type: functional; conditions: po; summary of the method: as §1
[13] = system: Rattus norvegicus; assay: Activity to evoke catalepsy in rats, by administering perorally; type: functional; conditions: po; summary of the method: as §2
[14] = system: Mus musculus; assay: Antagonistic activity against amphetamine-induced Hypermobility in mice, by administering perorally at a dose of 70 mg/kg; type: functional; conditions: route oral; summary of the method: as §3
[15] = system: Rattus norvegicus; assay: Activity to evoke catalepsy in rats, by administering perorally at a dose of 70 mg/kg; type: functional; conditions: route oral; summary of the method: as §2
[16] = system: Mus musculus; assay: Inhibition of spontaneous motor activity in mice, by administering perorally at a dose of 70 mg/kg; type: functional; conditions: route oral; summary of the method: as §4
[17] = system: Rattus norvegicus; assay: Antagonistic activity against apomorphine-induced stereotypy in rats, by administering perorally at a dose of 100 mg/kg; type: functional; conditions: route oral; summary of the method: as §1
[18] = system: Rattus norvegicus; assay: Activity to evoke catalepsy in rats, by administering perorally at a dose of 100 mg/kg; type: functional; conditions: route oral, read-out: Inhibition; summary of the method: as §2
[19] = system: Mus musculus; assay: Antagonistic activity against amphetamine-induced Hypermobility in mice, by administering perorally at a dose of 100 mg/kg; type: functional; conditions: route oral; summary of the method: as §3
[20] = system: Mus musculus; assay: Inhibition of spontaneous motor activity in mice, by administering perorally at a dose of 100 mg/kg; type: functional; conditions: route oral; summary of the method: as §4

For `COc1cccc(N2CCN(CCc3oc(O)nc3-c3ccc(F)cc3)CC2)c1`, the LD50 [1] was 500 mg/kg, the ED50 [2] was 10.8 mg/kg and the inhibition in vivo at 50 mg/kg [3] was 0%. It also gave an inhibition in vivo at 50 mg/kg [4] of 30% and an ED50 [5] of 7.6 mg/kg.
`O=C(c1ccccc1)n1c(-c2ccc(F)cc2)c(CCN2CCN(c3ccccc3)CC2)oc1=O` showed an LD50 [1] of 750 mg/kg, an ED50 [2] of 4 mg/kg and an inhibition in vivo at 150 mg/kg [6] of 40%. It also gave an inhibition in vivo at 150 mg/kg [7] of 0% and an ED50 [5] of 9.3 mg/kg.
Molecule `Oc1nc(-c2ccc(F)cc2)c(CCN2CCN(c3cc(Cl)c(Cl)cc3Cl)CC2)o1` has an inhibition in vivo at 20 mg/kg [8] of 0%, an LD50 [1] of 750 mg/kg and an inhibition in vivo at 20 mg/kg [9] of 0%. It also gave a percent of rats showing catalepsy at 20 mg/kg [10] of 0% and an inhibition in vivo at 20 mg/kg [11] of 0%.
In the case of `Oc1nc(-c2ccc(F)cc2)c(CCN2CCN(c3cccc(Cl)c3Cl)CC2)o1`, the inhibition in vivo at 20 mg/kg [8] was 0%, the LD50 [1] was 90 mg/kg and the inhibition in vivo at 20 mg/kg [9] was 69%. It also gave an ED50 [2] of 12.5 mg/kg and a percent of rats showing catalepsy at 20 mg/kg [10] of 0%.
Work on `Oc1nc(-c2ccccc2)c(CCN2CCN(c3ccccc3)CC2)o1` yielded an ED50 [12] of 200 mg/kg, an LD50 [1] greater than 1000 mg/kg and an ED50 [13] of 63 mg/kg. The ED50 [2] was 60 mg/kg and the ED50 [5] was 51 mg/kg.
For `CC(=O)n1c(-c2ccc(F)cc2)c(CCN2CCN(c3ccccc3)CC2)oc1=O`, the ED50 [12] was 44 mg/kg, the LD50 [1] was 350 mg/kg and the ED50 [13] was 30.5 mg/kg. It also gave an ED50 [2] of 2.7 mg/kg and an ED50 [5] of 4.7 mg/kg.
Molecule `Oc1nc(-c2ccc(Cl)cc2)c(CCN2CCN(c3ccccn3)CC2)o1` has an LD50 [1] of 375 mg/kg, an ED50 [13] of 47 mg/kg and an ED50 [2] of 14.1 mg/kg. For the same molecule, the inhibition in vivo at 50 mg/kg [3] was 0% and the ED50 [5] was 14.3 mg/kg.
`COc1ccc(-c2nc(O)oc2CCN2CCN(c3ccccc3)CC2)cc1` showed an ED50 [12] of 47 mg/kg, an inhibition in vivo at 70 mg/kg [14] of 27% and an LD50 [1] of 350 mg/kg. The inhibition in vivo at 70 mg/kg [15] was 0% and the inhibition in vivo at 70 mg/kg [16] was 26%.
For `Oc1nc(-c2ccc(F)cc2)c(CCN2CCN(c3cccc(C(F)(F)F)c3)CC2)o1`, the LD50 [1] was greater than 1000 mg/kg, the inhibition in vivo at 100 mg/kg [17] was 0% and the ED50 [2] was 16.9 mg/kg. It also gave an ED50 [5] of 11.6 mg/kg and a percent of rats showing catalepsy at 100 mg/kg [18] of 0%.
`COc1ccccc1N1CCN(CCc2oc(=O)n(C(C)=O)c2-c2ccc(F)cc2)CC1` showed an ED50 [12] of 14.5 mg/kg, an LD50 [1] of 190 mg/kg and an ED50 [13] of 30 mg/kg. For the same molecule, the ED50 [2] was 4.3 mg/kg and the ED50 [5] was 3.5 mg/kg.
With `Oc1nc(-c2ccc(Cl)cc2)c(CN2CCN(c3ccccc3)CC2)o1` the LD50 [1] was greater than 1000 mg/kg, the inhibition in vivo at 100 mg/kg [19] was 0% and the inhibition in vivo at 100 mg/kg [17] was 0%. The inhibition in vivo at 100 mg/kg [20] was 15% and the percent of rats showing catalepsy at 100 mg/kg [18] was 0%.
For `CC(=O)n1c(-c2ccc(F)cc2)c(CCN2CCN(c3cc(Cl)cc(Cl)c3)CC2)oc1=O`, the LD50 [1] was 1000 mg/kg, the inhibition in vivo at 100 mg/kg [17] was 10% and the ED50 [2] was 4.5 mg/kg. For the same molecule, the ED50 [5] was 2.7 mg/kg and the percent of rats showing catalepsy at 100 mg/kg [18] was 0%.
With `Oc1nc(-c2ccc(F)cc2)c(CCN2CCN(c3cc(Br)cc(Br)c3)CC2)o1` the LD50 [1] was 1000 mg/kg, the inhibition in vivo at 100 mg/kg [17] was 0% and the ED50 [2] was 15 mg/kg. For the same molecule, the ED50 [5] was 5.4 mg/kg and the percent of rats showing catalepsy at 100 mg/kg [18] was 0%.
With `Cn1c(-c2ccc(F)cc2)c(CCN2CCN(c3ccccc3)CC2)oc1=O` the ED50 [12] was 112 mg/kg, the LD50 [1] was 750 mg/kg and the ED50 [2] was 19.5 mg/kg. It also gave an ED50 [5] of 21 mg/kg and a percent of rats showing catalepsy at 100 mg/kg [18] of 0%.
`Oc1nc(-c2ccc(F)cc2)c(CCN2CCN(c3ccc(Cl)c(Cl)c3)CC2)o1` gave an LD50 [1] of 1000 mg/kg, an inhibition in vivo at 100 mg/kg [19] of 62% and an inhibition in vivo at 100 mg/kg [17] of 0%. For the same molecule, the inhibition in vivo at 100 mg/kg [20] was 21% and the percent of rats showing catalepsy at 100 mg/kg [18] was 0%.
`Oc1nc(-c2ccc(F)cc2)c(CCN2CCN(c3ccc(Cl)c(Cl)c3Cl)CC2)o1` showed an inhibition in vivo at 20 mg/kg [8] of 0%, an LD50 [1] of 750 mg/kg and an inhibition in vivo at 20 mg/kg [9] of 0%. The percent of rats showing catalepsy at 20 mg/kg [10] was 0% and the inhibition in vivo at 20 mg/kg [11] was 0%.
